Test results reported in ChEMBL document CHEMBL2407079, “Potent DGAT1 Inhibitors in the Benzimidazole Class with a Pyridyl-oxy-cyclohexanecarboxylic Acid Moiety” (ACS Med Chem Lett, 2013).

Key:
[1] = molecular target: T1, Diacylglycerol O-acyltransferase 1 (Mus musculus, UniProt Q9Z2A7); experiment: Inhibition of mouse DGAT1
T1 sequence (Q9Z2A7 whole entry): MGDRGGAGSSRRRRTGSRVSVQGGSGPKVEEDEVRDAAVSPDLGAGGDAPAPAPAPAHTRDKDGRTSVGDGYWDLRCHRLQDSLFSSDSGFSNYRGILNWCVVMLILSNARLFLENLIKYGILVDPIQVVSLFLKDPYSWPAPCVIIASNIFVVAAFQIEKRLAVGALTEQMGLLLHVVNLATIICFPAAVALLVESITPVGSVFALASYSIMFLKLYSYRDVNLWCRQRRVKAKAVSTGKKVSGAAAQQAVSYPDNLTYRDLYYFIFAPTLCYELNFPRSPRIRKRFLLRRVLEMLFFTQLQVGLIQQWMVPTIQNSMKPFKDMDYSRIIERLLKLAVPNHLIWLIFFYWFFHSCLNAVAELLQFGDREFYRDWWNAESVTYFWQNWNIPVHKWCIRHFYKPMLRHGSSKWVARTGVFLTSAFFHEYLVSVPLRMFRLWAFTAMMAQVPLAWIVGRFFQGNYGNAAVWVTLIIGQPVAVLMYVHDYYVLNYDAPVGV

[2] = molecular target: T2, Diacylglycerol O-acyltransferase 1 (Homo sapiens, UniProt O75907); experiment: Inhibition of human DGAT1
T2 sequence (O75907 whole entry): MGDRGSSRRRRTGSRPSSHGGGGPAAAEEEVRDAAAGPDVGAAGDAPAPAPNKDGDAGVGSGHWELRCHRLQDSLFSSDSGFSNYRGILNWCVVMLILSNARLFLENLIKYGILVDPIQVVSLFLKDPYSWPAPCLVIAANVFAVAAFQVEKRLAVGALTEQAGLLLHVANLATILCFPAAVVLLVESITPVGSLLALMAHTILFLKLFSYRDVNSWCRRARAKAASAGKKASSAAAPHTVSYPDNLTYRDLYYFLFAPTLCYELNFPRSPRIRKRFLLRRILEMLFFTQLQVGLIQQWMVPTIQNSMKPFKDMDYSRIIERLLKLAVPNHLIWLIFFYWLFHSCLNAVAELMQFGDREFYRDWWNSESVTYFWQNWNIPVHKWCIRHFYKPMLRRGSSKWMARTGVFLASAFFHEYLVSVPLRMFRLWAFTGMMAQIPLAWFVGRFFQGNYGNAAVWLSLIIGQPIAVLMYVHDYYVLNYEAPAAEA

[3] = test system: Mus musculus; experiment: Reduction in triglyceride excursion in mouse at 10 mg/kg, po measured at 18 hrs by lipid tolerance test; assay type: functional; parameters: scale not given: the % may be the effect or the level left
How it was run: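 Mouse lipid tolerance test. Oral dose of 10 mg/kg as a suspension in 0.5% methylcellulose; triglyceride reduction read at 18 h.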

[4] = Lipophilicity, log D of the compound by HPLC analysis; assay type: physicochemical

| SMILES | IC50 [1] [nM] | IC50 [2] [nM] | Activity [3] [%] | logD [4] |
| --- | --- | --- | --- | --- |
| O=C(O)[C@H]1CC[C@H](Oc2ccc(-c3ccc(-c4nc5ccccc5[nH]4)cn3)cn2)CC1 | 12 | 5.3 |  |  |
| COc1ccc2[nH]c(-c3ccc(-c4ccc(O[C@H]5CC[C@@H](C(=O)O)CC5)nc4)nc3)nc2n1 |  | 11 |  |  |
| COc1ccc2[nH]c(-c3ccc(-c4ccc(O[C@H]5CC[C@H](C(=O)O)CC5)nc4)nc3)nc2n1 |  | 14 |  |  |
| O=C(O)[C@H]1CC[C@H](Oc2ccc(-c3ccc(-c4nc5cc(Cl)ccc5[nH]4)cn3)cn2)CC1 | 4.2 | 2 | 83 | 1.43 |
| O=C(O)C[C@H]1CC[C@H](c2ccc(-c3ccc(-c4nc5ccc(C(F)(F)F)cc5[nH]4)cn3)cc2)CC1 | 2.8 | 3.5 |  | 1.97 |
